Results as given in ChEMBL document CHEMBL1144560, “Synthesis of benzofuran scaffold-based potential PTP-1B inhibitors” (Bioorg Med Chem, 2007).
Activity calls are given as the source filed them. No cut-off for these calls is given here.

Tests used:
[1] = target: T1, Tyrosine-protein phosphatase non-receptor type 1 (Homo sapiens) (UniProt P18031); assay: (§1) Inhibition of PTP1B at 100 uM
T1 sequence (whole entry): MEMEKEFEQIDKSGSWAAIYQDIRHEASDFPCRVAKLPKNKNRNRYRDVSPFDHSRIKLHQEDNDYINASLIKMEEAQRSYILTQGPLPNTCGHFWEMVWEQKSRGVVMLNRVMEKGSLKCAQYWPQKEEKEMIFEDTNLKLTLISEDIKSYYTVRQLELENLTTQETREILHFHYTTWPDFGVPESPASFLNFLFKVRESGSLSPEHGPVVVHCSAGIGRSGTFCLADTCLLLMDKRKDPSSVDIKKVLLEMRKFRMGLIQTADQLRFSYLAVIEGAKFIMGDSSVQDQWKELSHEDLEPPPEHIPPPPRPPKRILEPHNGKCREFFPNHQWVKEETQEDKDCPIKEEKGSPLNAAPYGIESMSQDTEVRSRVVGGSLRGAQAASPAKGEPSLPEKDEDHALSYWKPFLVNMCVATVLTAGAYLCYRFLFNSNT
Outline: (§2)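 Compound at 100 µM preincubated 10 min with PTP-1B, then 10 mM pNPP in 50 mM HEPES pH 7.0 with 1 mM DTT and 2 mM EDTA for 30 min at 37 °C. Stopped with 0.1 N NaOH. p-Nitrophenolate read at 410 nm (ε 1.78×10^4 M⁻¹cm⁻¹) to give residual activity. Mean of three independent experiments.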

[2] = target: T2, Tyrosine-protein phosphatase non-receptor type 1 (Homo sapiens, UniProt P18031); assay: Inhibition of PTP1B
T2 sequence (P18031 whole entry): T1 sequence (whole entry)
Outline: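 No detergent present. Compounds at 10, 25, 50, 75 and 100 µM preincubated 10 min with PTP-1B, then 10 mM pNPP in 50 mM HEPES pH 7.0, 1 mM DTT, 2 mM EDTA, 30 min at 37 °C. NaOH stop. A410 converted to p-nitrophenolate (ε 1.78×10^4 M⁻¹cm⁻¹). IC50 and Ki derived.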

[3] = target: T2, Tyrosine-protein phosphatase non-receptor type 1; assay: Inhibition of PTP1B in presence of 0.01% Triton X-100
Outline: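 0.01% Triton X-100 included during the 10-min preincubation of compound (10–100 µM) with PTP-1B. Then 10 mM pNPP in 50 mM HEPES pH 7.0, 1 mM DTT, 2 mM EDTA, 30 min at 37 °C, NaOH stop. Read at 410 nm (ε 1.78×10^4 M⁻¹cm⁻¹). IC50 and Ki derived.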

[4] = target: Tyrosine-protein phosphatase non-receptor type 1 (Homo sapiens) (UniProt P18031); assay: as §1; outline: as §2; remark: listed apart in the source

## CC(=O)c1cc2ccoc2cc1O
[1]
  inhibition: 19%

## COc1ccc(/C(O)=C/C(=O)c2ccc3occc3c2OC)cc1
[1]
  Activity: inactive

## CC(=O)c1cc2oc(-c3coc4cc(C(C)=O)c(O)cc34)cc2cc1O
[1]
  inhibition: 36.2%

## COc1ccc(/C(O)=C/C(=O)c2cc3ccoc3cc2O)cc1
[1]
  inhibition: 40.5%

## CC(=O)c1c(O)ccc2cc(-c3coc4c(C(C)=O)c(O)ccc34)oc12
[2]
  IC50: 75 µM
  Ki: 64 µM
[1]
  inhibition: 72%
[3]
  IC50: 56.3 µM
  Ki: 54 µM

## CC(=O)c1ccc2oc(-c3coc4ccc(C(C)=O)c(O)c34)cc2c1O
[2]
  IC50: 87 µM
  Ki: 35 µM
[1]
  inhibition: 67.4%
[3]
  IC50: 58.8 µM
  Ki: 27.5 µM

## COc1ccc(-c2cc(=O)c3cc4ccoc4cc3o2)cc1OC
[1]
  inhibition: 24.3%

## COC(=O)c1ccc2oc(-c3coc4ccc(C(=O)OC)c(O)c34)cc2c1O
[1]
  inhibition: 55.5%

## COc1ccc2cc(-c3coc4c(C(C)=O)c(OC)ccc34)oc2c1C(C)=O
[1]
  inhibition: 54.6%

## COc1ccc(-c2cc(=O)c3cc4ccoc4cc3o2)cc1
[2]
  IC50: 72.5 µM
  Ki: 30 µM
[1]
  inhibition: 75.6%
[3]
  IC50: 68.8 µM
  Ki: 36 µM

## SODIUM ORTHOVANAD
[4]
  inhibition: 56%

## COc1cccc(-c2cc(=O)c3cc4ccoc4cc3o2)c1
[1]
  Activity: inactive

## O=C(/C=C(\O)c1ccc(CO)c(CO)c1)c1cc2ccoc2cc1O
[1]
  inhibition: 56.7%

## COc1c(C(=O)/C=C(\O)c2ccccc2Cl)ccc2occc12
[1]
  inhibition: 27%

## COc1ccc(-c2cc(=O)c3ccc4occc4c3o2)cc1
[1]
  inhibition: 22%

## O=c1cc(-c2ccc(CO)c(CO)c2)oc2cc3occc3cc12
[1]
  inhibition: 8.1%

## CC(=O)c1cc2cc(-c3coc4cc(O)c(C(C)=O)cc34)oc2cc1O
[2]
  IC50: 80 µM
  Ki: 37 µM
[1]
  inhibition: 74.9%
[3]
  IC50: 91.3 µM
  Ki: 61 µM

## COc1ccc(/C(O)=C/C(=O)c2cc3ccoc3cc2O)cc1OC
[1]
  inhibition: 32.4%

## O=c1cc(-c2ccccc2)oc2c1ccc1occc12
[1]
  inhibition: 21%

## O=c1cc(-c2ccccc2)oc2cc3occc3cc12
[2]
  IC50: 94 µM
  Ki: 57 µM
[1]
  inhibition: 67.5%
[3]
  IC50: 61.3 µM
  Ki: 45 µM

## COc1ccc(/C(O)=C/C(=O)c2ccc3occc3c2O)cc1
[1]
  inhibition: 24.3%

## O=C(/C=C(\O)c1ccccc1)c1ccc2occc2c1O
[1]
  inhibition: 40.5%

## COc1cc2occc2cc1C(=O)/C=C(\O)c1ccccc1
[1]
  inhibition: 41.5%

## COc1c(C(=O)/C=C(\O)c2ccc(CO)c(CO)c2)ccc2occc12
[1]
  inhibition: 42.8%

## COc1cccc(/C(O)=C/C(=O)c2cc3ccoc3cc2O)c1
[1]
  Activity: inactive

## CC(=O)c1ccc2occc2c1O
[1]
  inhibition: 21.6%

## O=C(/C=C(\O)c1ccccc1)c1cc2ccoc2cc1O
[1]
  inhibition: 24.3%
